# Source: PubChem BioAssay (Sanford-Burnham Center for Chemical Genomics)
# A selection: hits, their analogues and other compounds. The true share with any hit is near 2.3%.
# Rpn11 block: blocks the human proteasome subunit Rpn11. actives 0.59% (n = 360,000). human 26S proteasome, Ub4-pepOG fluorescence polarization; 20S core pre-blocked with epoxomicin. O00487. inhibition, % at 20 µM;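 active means inhibition at 20 µM, scaled to each plate's controls, above about 33%, limit read from the data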
# SUMO1 PPI mod: alters human SUMO1 binding to SIM partners | SUMO1 binding to a labelled peptide, TR-FRET, 1 h | inhibition, % at 20 µM | actives 0.33% (n = 360,000) | AID 602429; in the data active means inhibition above about 37%
# Target sequence (P63165 whole entry, looked up): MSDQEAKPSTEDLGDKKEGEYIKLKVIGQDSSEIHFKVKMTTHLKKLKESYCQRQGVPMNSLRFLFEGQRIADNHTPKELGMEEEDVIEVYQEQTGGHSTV
# LMPTP inh: blocks human LMPTP phosphatase. P24666. recombinant LMPTP-A, OMFP fluorogenic substrate, fluorescence intensity. inhibition, % at 20 µM. actives 0.22% (n = 360,000);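 active means compounds that cut the enzyme signal by at least half of the control window in the single-dose screen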;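 further: plate controls were DMSO wells with enzyme plus substrate for no effect and substrate without enzyme for full effect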
# Target sequence (P24666 whole entry, looked up): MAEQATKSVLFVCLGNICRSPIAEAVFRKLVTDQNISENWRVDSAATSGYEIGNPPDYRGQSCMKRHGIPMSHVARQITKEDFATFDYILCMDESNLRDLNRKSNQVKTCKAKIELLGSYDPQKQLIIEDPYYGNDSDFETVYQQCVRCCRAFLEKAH
#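 Test system: LMPTP-A, protein tyrosine phosphatase of low molecular weight; Input: 0.625 nM enzyme; Incubation: 50 min dark incubation at room temperature; Signal: endpoint fluorescence intensity from OMFP dephosphorylation; Read-out basis: % inhibition versus control wells.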
# Scp1 inh: inhibitors of human Scp-1 phosphatase. Q9GZU7. Recombinant Scp1, phosphopeptide, malachite green phosphate absorbance. inhibition, % at 20 µM. actives 0.88% (n = 340,000);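 active means inhibition above about 50% at 20 µM, limit read from the data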;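 further: plate controls were DMSO wells with enzyme for no effect and wells lacking enzyme for full effect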
# Target sequence (Q9GZU7 76-261 limits assumed): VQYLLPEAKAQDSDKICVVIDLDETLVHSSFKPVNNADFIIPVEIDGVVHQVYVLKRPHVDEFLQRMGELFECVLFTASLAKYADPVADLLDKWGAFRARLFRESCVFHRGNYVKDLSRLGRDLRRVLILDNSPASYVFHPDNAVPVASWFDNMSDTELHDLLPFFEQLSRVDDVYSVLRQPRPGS
#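 assay system = SCP-1 phosphatase catalytic domain, residues 76-261 | buffer or medium = 50 mM Tris acetate pH 5.5, 0.005% Tween-20, 10 mM MgCl2 | incubation = enzyme reaction 45 min at room temperature, colour 5 min, stabilisation 30 min | signal = Phosphate-binding colour reagent, absorbance read at 630 nm | measure = % inhibition at 20 µM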
# STEP inh: inhibitors of human striatal-enriched phosphatase STEP; inhibition, % at 20 µM; P54829; actives 0.25% (n = 360,000); recombinant STEP, OMFP fluorogenic substrate, fluorescence;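 active means inhibition at 20 µM, scaled per plate between control wells, above about 37%, limit read from the data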;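 further: 0% = DMSO with enzyme and substrate and 100% = substrate only without enzyme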
#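 Material: STEP (striatal-enriched tyrosine phosphatase) enzyme, cell-free; Compound dosing: 20 µM single dose in 1% DMSO; Technique: fluorescence read at 480 nm ex / 540 nm em; Times: reaction 20 min, ambient temperature; Medium: 50 mM Bis-Tris pH 6.0 with 2.5 mM DTT and 0.005% Tween 20; Also added: OMFP at 25 µM.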
# DNMT1 block: blocks human DNA methyltransferase DNMT1; P26358; DNMT1 molecular beacon, Hinp1I cleavage, fluorescence; inhibition (reported as % activation of signal), % at 10 µM; actives 0.83% (n = 360,000); AID 588458; in the data active means inhibition above about 50%
# Scp-1 conf: Scp-1 (human) inhibition, single-dose confirmed. inhibition, % at 20 µM. actives 61% (n = 2,500). shares compounds with Scp1 inh. AID 540281. recombinant SCP-1 catalytic domain, phosphate release, malachite green absorbance;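 further: plate controls were DMSO with enzyme for no effect and buffer wells lacking enzyme for full effect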
# Scp-1 MG ctr: interferes with malachite green readout, flagging false Scp-1 hits | shares compounds with Scp1 inh | Colorimetric interference counterscreen, malachite green absorbance 630 nm | apparent inhibition (interference), % at 20 µM | 2,500 tested, under 10 active | AID 540313;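 further: compounds added after enzyme reaction finished so only phosphate colour detection is probed; plate controls were DMSO wells with completed Scp-1 reaction for no effect and substrate wells lacking enzyme for full effect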
# Scp1 DSF: Scp-1 (human) binding by thermal shift | Recombinant SCP1, Sypro Orange thermal shift Tm | actives 25% (n = 1,500) | shares compounds with Scp1 inh | thermal shift relative to vanadate control, % at 40 µM;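 active means substances whose mean melting-temperature shift, as a percentage of the reference inhibitor's shift, reaches about 5.3%, limit read from the data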;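 further: 0% = Tm of DMSO wells and 100% = Tm with sodium orthovanadate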
# The depositor's hits bear a star; nt = no result shown.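 How the source made its calls, unless noted: active means inhibition of at least 30% at 20 µM; inactive means the rest.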
SMILES,Rpn11 block,SUMO1 PPI mod,LMPTP inh,Scp1 inh,STEP inh,DNMT1 block,Scp-1 conf,Scp-1 MG ctr,others
CCCn1c(CN2CCN(C(=O)c3ccco3)CC2)nc2cc(S(=O)(=O)N(C)C)ccc21,4.1,-2.8,-0.3,50.7*,0.6,-4.2,-8.4,-12.6,
O=C(CN1CCN(C(=O)N2CCOCC2)CC1)Nc1cc(Cl)ccc1Cl,-4.8,-0.7,0.0,-4.9,-0.1,0.2,nt,nt,
CSCCC(NS(=O)(=O)c1ccc(Cl)cc1)C(=O)OCc1cccc(Cl)c1 (configuration not stated),1.2,4.5,2.7,51.3*,-1.3,-6.7,-5.6,-7.9,
CCc1cccc(NC(=O)Cn2cc3c(n2)CCCC3)c1,3.6,1.5,0.6,-4.2,0.8,-0.9,nt,nt,
Cc1ccc(NC(=O)COc2ccccc2C=O)cc1Cl,0.1,1.8,0.1,7.4,0.6,3.0,nt,nt,
C/C(=N\Nc1ccc(C(F)(F)F)cn1)c1ccc(S(=O)(=O)NCc2ccco2)cc1,3.0,-2.3,-0.7,58.5*,0.4,2.9,-3.0,-6.5,
O=C(COC(=O)c1ccc([N+](=O)[O-])s1)Nc1ccccc1,0.6,21.8,-2.4,-10.3,0.7,-1.0,nt,nt,
COc1cccc(/C=N/NC(=O)CCc2n[nH]c(=O)[nH]c2=O)c1O,-5.4,-0.4,-1.4,-6.7,-0.8,4.5,nt,nt,
CC1(C)OC(=O)C2=C(C[C@@H](CCc3ccccc3)O[C@@H]2c2ccc(Cl)cc2)O1,nt,0.5,0.9,nt,nt,nt,nt,nt,
CN(C)S(=O)(=O)c1ccc(NC(=O)Cc2ccc(S(=O)(=O)N3CCOCC3)s2)cc1,8.5,-2.6,2.7,54.8*,3.6,16.7,57.6*,-11.7,Scp1 DSF=4.8
Cc1ccc(OCC(=O)N/N=C\c2ccc(O)c([N+](=O)[O-])c2)c([N+](=O)[O-])c1,-0.8,-13.0,-5.3,66.6*,0.6,0.6,41.8*,-4.3,Scp1 DSF=9.8*
NNC(=O)COc1ccc(-c2nccc(-c3ccc(F)cc3)n2)cc1,4.2,-3.9,0.6,5.2,-2.3,-3.8,nt,nt,
COc1ccccc1OCCn1c(SCC(=O)O)nc2ccccc21,-6.9,2.3,-1.6,62.0*,2.8,16.5,50.3*,-8.4,Scp1 DSF=-15.6
COc1ccc(NC(=O)c2sc3nc(C)cc(C)c3c2N)cc1,1.1,-30.9,0.1,-1.9,0.6,-1.1,nt,nt,
COc1ccc(NC(=O)CSc2sc3c(O)cc(=O)[nH]c3c2C#N)c(OC)c1,39.8,18.4,55.6*,64.4*,21.0,24.4,67.8*,-9.0,Scp1 DSF=7.8*
O=C(Nc1ccc(F)cc1)c1ccc2c(=O)n(CC3CCCO3)c(=S)[nH]c2c1 (configuration not stated),4.4,-3.4,0.1,-0.8,0.4,0.2,nt,nt,
O=c1c(Oc2ccccc2)coc2cc(O)cc(O)c12,-6.1,6.2,0.7,-9.4,0.8,4.2,nt,nt,
O=C(OCC(=O)N1CCOCC1)c1cc(-c2ccccc2)nc2ccccc12,3.8,-30.6,-0.7,-2.2,0.4,-1.9,nt,nt,
O=C1OC(CC(=O)N(Cc2nnc(-c3ccccc3Cl)o2)C2CC2)c2ccccc21 (configuration not stated),0.8,-7.6,-8.1,-7.7,0.5,-1.1,nt,nt,
CCCS(=O)(=O)NC(=O)C1(C)CCN(C(=O)COc2ccccc2)C1 (configuration not stated),1.1,3.8,0.1,nt,-0.3,4.2,nt,nt,
CC[N+]1(CC(O)COC2CC(C)CC(C)(C)C2)CCOCC1 (configuration not stated),-1.1,-1.0,-0.8,105.4*,-4.0,-3.7,90.9*,-11.2,Scp1 DSF=-10.4
C[C@H](CO)N1C[C@H](C)[C@@H](CN(C)CC2CCCCC2)Oc2c(NS(=O)(=O)c3cn(C)cn3)cccc2C1=O,-3.1,16.4,-1.8,59.4*,-2.0,2.4,7.5,-3.8,
